Laboratory results published in ChEMBL document CHEMBL2157902, “Modified tetrahalogenated benzimidazoles with CK2 inhibitory activity are active against human prostate cancer cells LNCaP in vitro” (Bioorg Med Chem, 2012).
Active and inactive are the calls of the source. The calls are words filed in the database; no cut-off is given here.

System: not listed separately
Assay: Inhibition of CK2
Conditions: not given

Row | SMILES | IC50 | Ki
1 | CN(C)c1nc2c(Br)c(Br)c(Br)c(Br)c2n1CC(=O)O | 0.27 µM | 
2 | CN(C)c1nc2c(Br)c(Br)c(Br)c(Br)c2[nH]1 |  | 0.04 µM
3 | O=C(O)CCCSc1nc2c(Br)c(Br)c(Br)c(Br)c2[nH]1 | 0.27 µM | 

System: LNCaP
Assay: Antiproliferative activity against human LNCAP cells assessed as decrease in cell viability at 20 uM after 48 hrs by MTT assay
Type: functional
Conditions: not given
Outline: (§1)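 LNCaP cells grown in RPMI1640 with 10% FBS at 37 °C, 5% CO2. Seeded at 2 × 10^4 cells/500 µl in 24-well plates the day before treatment, then exposed to 10 or 20 µM for 24 or 48 h. MTT was added for a further 1 h, cells lysed and A595 read. Viability given as % of DMSO-treated control. Mean of at least three independent experiments.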

Row | SMILES | Activity
4 | NCCCCNc1nc2c(Br)c(Br)c(Br)c(Br)c2[nH]1 | 20%
5 | Ic1c(I)c(I)c2[nH]cnc2c1I | 20%
6 | Brc1c(Br)c(Br)c2[nH]cnc2c1Br | 20%

System: LNCaP
Assay: Antiproliferative activity against human LNCAP cells after 24 to 48 hrs by MTT assay
Type: functional
Conditions: read-out: LD50 (the source's name)
Outline: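 LNCaP cells were grown in RPMI1640 with 10% FBS at 37 °C under 5% CO2, and 2 × 10^4 cells/well were seeded the day before treatment. Cells were exposed to 10 or 20 compound for 24 and 48 h. MTT (5 mg/ml) was then added for 1 h, cells were lysed, and A595 was read. Viable cells were expressed as % of DMSO-treated control, mean of ≥3 independent experiments.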

Row | SMILES | CC50
7 | NCCCCNc1nc2c(Br)c(Br)c(Br)c(Br)c2[nH]1 | < 10 µM
8 | NCCNc1nc2c(Br)c(Br)c(Br)c(Br)c2[nH]1 | < 10 µM
9 | NCCCNc1nc2c(Br)c(Br)c(Br)c(Br)c2[nH]1 | < 10 µM
10 | Cn1c(NCCN)nc2c(I)c(I)c(I)c(I)c21 | < 10 µM
11 | CN(C)CCNc1nc2c(Br)c(Br)c(Br)c(Br)c2[nH]1 | < 10 µM
12 | NCCNc1nc2c(I)c(I)c(I)c(I)c2[nH]1 | < 10 µM
13 | CN(C)CCNc1nc2c(I)c(I)c(I)c(I)c2[nH]1 | < 10 µM
14 | Cn1c(NCCN)nc2c(Br)c(Br)c(Br)c(Br)c21 | < 10 µM

System: LNCaP
Assay: Antiproliferative activity against human LNCAP cells assessed as decrease in cell viability at 10 uM after 48 hrs by MTT assay
Type: functional
Conditions: not given
Outline: as §1

Row | SMILES | Activity
15 | NCCCCNc1nc2c(Br)c(Br)c(Br)c(Br)c2[nH]1 | 20%
16 | Ic1c(I)c(I)c2[nH]cnc2c1I | 20%
17 | Brc1c(Br)c(Br)c2[nH]cnc2c1Br | 20%

System: LNCaP
Assay: Induction of apoptosis in human LNCAP cells assessed as PARP cleavage at 20 uM after 24 hrs by Western blot analysis
Type: functional, cell-based
Conditions: not given
Outline: (§2)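 LNCaP cells treated 24 h at 10 or 20 µM, then lysed in RIPA buffer with protease inhibitors and protein measured by Bradford. Extracts (150 µg) run on 7.5% SDS-PAGE and tank-blotted to PVDF. Probed overnight at 4 °C with polyclonal rabbit anti-PARP (1:1000), detected with peroxidase anti-rabbit and chemiluminescence. Full-length and 85 kDa fragment scored.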

Row | SMILES | Activity
18 | NCCCCNc1nc2c(Br)c(Br)c(Br)c(Br)c2[nH]1 | inactive
19 | Ic1c(I)c(I)c2[nH]cnc2c1I | Active
20 | NCCNc1nc2c(Br)c(Br)c(Br)c(Br)c2[nH]1 | Active
21 | NCCCNc1nc2c(Br)c(Br)c(Br)c(Br)c2[nH]1 | Active
22 | Cn1c(NCCN)nc2c(I)c(I)c(I)c(I)c21 | inactive
23 | CN(C)CCNc1nc2c(Br)c(Br)c(Br)c(Br)c2[nH]1 | Active
24 | NCCNc1nc2c(I)c(I)c(I)c(I)c2[nH]1 | Active
25 | CN(C)CCNc1nc2c(I)c(I)c(I)c(I)c2[nH]1 | Active
26 | Cn1c(NCCN)nc2c(Br)c(Br)c(Br)c(Br)c21 | inactive
27 | Brc1c(Br)c(Br)c2[nH]cnc2c1Br | Active

System: LNCaP
Assay: Induction of apoptosis in human LNCAP cells assessed as PARP cleavage after 24 hrs by Western blot analysis
Type: functional, cell-based
Conditions: not given
Outline: as §2

Row | SMILES | Activity
28 | NCCNc1nc2c(Br)c(Br)c(Br)c(Br)c2[nH]1 | Dose-dependent effect

System: LNCaP
Assay: Induction of apoptosis in human LNCAP cells assessed as PARP cleavage at 10 uM after 24 hrs by Western blot analysis
Type: functional, cell-based
Conditions: not given
Outline: as §2

Row | SMILES | Activity
29 | CN(C)c1nc2c(Br)c(Br)c(Br)c(Br)c2n1CC(=O)O | inactive
30 | NCCCCNc1nc2c(Br)c(Br)c(Br)c(Br)c2[nH]1 | inactive
31 | NCCNc1nc2c(Br)c(Br)c(Br)c(Br)c2[nH]1 | Active
32 | Cn1c(NCCN)nc2c(I)c(I)c(I)c(I)c21 | inactive
33 | O=C(O)CCCSc1nc2c(Br)c(Br)c(Br)c(Br)c2[nH]1 | inactive
34 | Cn1c(NCCN)nc2c(Br)c(Br)c(Br)c(Br)c21 | inactive

Molecular target: not listed separately
Assay: Inhibition of rat liver CK2 using RRRADDSDDDDD as substrate
Conditions: not given

Row | SMILES | Ki
35 | CN(C)c1nc2c(Br)c(Br)c(Br)c(Br)c2n1CC(=O)O | 0.25 µM
36 | CN(C)CCNc1nc2c(Br)c(Br)c(Br)c(Br)c2[nH]1 | 0.16 µM

System: LNCaP
Assay: Antiproliferative activity against human LNCAP cells assessed as decrease in cell viability at 10 to 20 uM after 24 to 48 hrs by MTT assay
Type: functional, cell-based
Conditions: not given
Outline: as §1

Row | SMILES | Activity
37 | CN(C)c1nc2c(Br)c(Br)c(Br)c(Br)c2n1CC(=O)O | inactive
38 | O=C(O)CCCSc1nc2c(Br)c(Br)c(Br)c(Br)c2[nH]1 | inactive

System: LNCaP
Assay: Antiproliferative activity against human LNCAP cells after 24 by MTT assay
Type: functional
Conditions: read-out: LD50 (the source's name)
Outline: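 LNCaP cells were grown in RPMI1640 with 10% FBS at 37 °C under 5% CO2, and 2 × 10^4 cells/well were seeded the day before. Cells were treated with 3–10 µM for 24 h. MTT (5 mg/ml) was then added for 1 h, cells were lysed, and absorbance was read at 595 nm. Viability was expressed as % of DMSO control. LD50 was calculated by curve fitting, mean of ≥3 independent experiments.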

Row | SMILES | CC50
39 | NCCNc1nc2c(Br)c(Br)c(Br)c(Br)c2[nH]1 | 7.22 µM
40 | Cn1c(NCCN)nc2c(I)c(I)c(I)c(I)c21 | 4.75 µM
41 | CN(C)CCNc1nc2c(Br)c(Br)c(Br)c(Br)c2[nH]1 | 9.37 µM
42 | CN(C)CCNc1nc2c(I)c(I)c(I)c(I)c2[nH]1 | 7.37 µM
